Structures are written as SMILES. Calls of active or inactive are those of the source. No cut-off for these calls is given here.

The record followed here is ChEMBL document CHEMBL5107962, “Covalent sortase A inhibitor ML346 prevents Staphylococcus aureus infection of Galleria mellonella” (RSC Med Chem, 2022).

Data set [1] concerns Staphylococcus aureus. Nature of the data set: Antibacterial activity against Staphylococcus aureus USA300 assessed as inhibition of bacterial growth incubated for 16 to 18 hrs. The data set is classed as functional. As to conditions: time 16-18 hrs. Summed up:
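Broth microdilution: S. aureus in TSB, E. coli in LB. Overnight cultures diluted 1:1000, grown at 37 °C to A600 0.6, then diluted 1:400 into two-fold compound dilutions. Incubated 16–18 h at 37 °C without shaking. MIC taken as the lowest concentration with no visible growth. Two independent experiments.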

Data set [2] is described as follows: Inhibition of recombinant Streptococcus pyogenes sortase A deltaN81 transpeptidation expressed in Escherichia coli BL21 (DE3) cells using Abz-LPATG-Dnp as substrate preincubated for 20 mins followed by substrate addition and measured every 1 min for 15 mins by FRET assay. In a few lines: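 His-tagged enzyme purified by Ni-NTA and gel filtration. 1 µM SrtA preincubated with compound (0.05–50 µM) for 20 min at room temperature in 50 mM Tris-HCl pH 7.5, 150 mM NaCl, 5 mM CaCl2. Reaction started with 10 µM Abz-LPATG-Dnp, read at ex 309/em 420 nm. IC50 from a sigmoidal dose–response fit; triplicates, two experiments.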

The subject of data set [3] is Staphylococcus aureus. In words: Anti-virulence activity against Staphylococcus aureus Newman harbouring deltasrtA mutant assessed as decrease in cell-wall anchored SpA level at 25 to 200 uM by FITC-labelled human IgG based […]. As to conditions: dose 25-200 µM. The data set is classed as functional, organism-based. Summed up: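 S. aureus grown in TSB (1:1000 dilution) with inhibitor until A600 1.0. Washed cells incubated with FITC-labelled human IgG in PBS for 30 min at room temperature in the dark, rinsed, and read by fluorescence. Three technical replicates, three independent experiments. Mean ± SEM, unpaired two-tailed Student's t test (n = 3).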
In general terms: A western blot detects proteins with antibodies after separation by electrophoresis.

For data set [4], the system named is Streptococcus pyogenes. In words: Irreversible inhibition of recombinant Streptococcus pyogenes sortase A deltaN81 expressed in Escherichia coli BL21(DE3) cells using Abz-LPATG-Dnp as substrate assessed as Kinact/Ki ratio preincubated for 60 mins followed by substrate addition and measured every 1 min for 15 mins by fluorescence intensity based assay. The note with it: time 75.0 min. In a few lines:
(§1)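 Variable inhibitor concentrations incubated with SaSrtAΔN24 or SpSrtAΔN81 for different times, followed by FRET enzyme kinetics with Abz-LPATG-Dnp. kobs fitted as kinact × [I]/(KI + [I]) to give kinact and KI.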

For another data set, the target named is Sortase A (Staphylococcus aureus, UniProt Q9S446). In words: Inhibition of recombinant Staphylococcus aureus sortase A deltaN24 transpeptidation expressed in Escherichia coli BL21 (DE3) cells using IsdA64 to 323 as substrate preincubated for 20 mins followed by substrate addition and measured after 1.5 hrs by SDS-PAGE-based assay. In a few lines: (§2)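 SrtA (200 µg mL-1) preincubated with inhibitor (1–50 µM) for 20 min at room temperature in Tris pH 7.5, NaCl, CaCl2 buffer. IsdA64-323 (300 µg mL-1 final) and 3 mM (Gly)3 added, incubated at 37 °C for 1.5 h, then run on 12% SDS-PAGE. IC50 from band quantification of precursor and mature product. Two independent experiments.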

Data set [5] is described as follows: Irreversible inhibition of recombinant Streptococcus pyogenes sortase A deltaN81 expressed in Escherichia coli BL21(DE3) cells using Abz-LPATG-Dnp as substrate assessed as inactivation constant preincubated for 60 mins followed by substrate addition and measured every 1 min for 15 mins by fluorescence intensity based assay. In a few lines: as §1
Data set [6] deals with Sortase A (Staphylococcus aureus), Q9S446 [UNDEFINED MUTATION]. Nature of the data set: Irreversible inhibition of recombinant Staphylococcus aureus sortase A deltaN24 expressed in Escherichia coli BL21(DE3) cells using Abz-LPATG-Dnp as substrate assessed as maximum inactivation rate constant preincubated for 60 mins followed by substrate addition and measured every 1 min for 15 mins by fluorescence intensity based assay. The note with it: time 75.0 min. In a few lines:
as §1

For data set [7], the system named is Staphylococcus aureus. In words: Anti-infectivity against Staphylococcus aureus Newman infected in Galleria mellonella larvae assessed as survival rate at 25 mg/kg and measured after 120 hrs. The data set is classed as functional. Summed up:
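G. mellonella larvae (2-2.5 cm, creamy), starved 24 h at room temperature. S. aureus grown in TSB to A600 1.0, washed and resuspended in PBS, premixed with compound in vehicle (5% DMSO, 20% PEG300, 75% PBS with 6.6% solutol HS-15). Injected into last proleg at about 1 × 10^6 CFU/larva (Newman) or 1 × 10^7 CFU/larva (USA300). Groups of 15 kept at 37 °C, survival recorded 120 h, Mantel–Cox test.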

Data set [8] relates to Staphylococcus aureus. In words: Antibiofilm activity against methicillin-resistant Staphylococcus aureus USA300 assessed as reduction in biofilm biomass at 25 to 200 uM incubated for 18 hrs by crystal violet staining based microplate reader analysis. In kind it is functional, organism-based. As to conditions: dose 25-200 µM. Summed up: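 S. aureus overnight culture diluted 1:1000 in TSB with inhibitor, grown static at 37 °C for 18 h. Wells rinsed with PBS, fixed with methanol 10 min, stained with 0.1% crystal violet 15 min. Stain dissolved in 33% acetic acid and A600 read. Three independent experiments, mean ± SEM.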

In data set [9] the test system is Sortase A (Staphylococcus aureus), Q9S446 [UNDEFINED MUTATION]. In words: Irreversible inhibition of recombinant Staphylococcus aureus sortase A deltaN24 expressed in Escherichia coli BL21(DE3) cells using Abz-LPATG-Dnp as substrate assessed as […] preincubated for 60 mins followed by substrate addition and measured every 1 min for 15 mins by fluorescence intensity based assay. The note with it: time 75.0 min. In a few lines: as §1

Data set [10] in a line: Toxicity in Galleria mellonella larvae assessed as creamy colour appearance measured after 120 hrs. Summed up: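 G. mellonella larvae (2-2.5 cm, creamy), starved 24 h, injected with 10 µL compound in vehicle (5% DMSO, 20% PEG300, 75% PBS with 6.6% solutol HS-15). Kept at 37 °C; survival and appearance recorded over 120 h with photography. Three independent experiments.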

Data set [11] concerns Streptococcus pyogenes. In words: Irreversible inhibition of recombinant Streptococcus pyogenes sortase A deltaN81 expressed in Escherichia coli BL21(DE3) cells using Abz-LPATG-Dnp as substrate assessed as maximum inactivation rate constant preincubated for 60 mins followed by substrate addition and measured every 1 min for 15 mins by fluorescence intensity based assay. As to conditions: time 75.0 min. Summed up:
as §1

Data set [12] in a line: Inhibition of recombinant Streptococcus pyogenes sortase A deltaN81 transpeptidation expressed in Escherichia coli BL21 (DE3) cells using IsdA64 to 323 as substrate preincubated for 20 mins followed by substrate addition and measured after 1.5 hrs by SDS-PAGE-based assay. Summed up: as §2
Data set [13] concerns Staphylococcus aureus. In words: Anti-virulence activity against Staphylococcus aureus Newman assessed as decrease in SpA display on cell envelope at 25 to 200 uM by Western blot analysis. In kind it is functional, organism-based. The note with it: dose 25-200 µM. Summed up:
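S. aureus overnight culture diluted 1:1000 in TSB and grown with inhibitor until A600 3.0. Washed cells treated with 10 µg mL-1 lysostaphin in PBS for 15 min at 37 °C. Supernatant (cell-wall anchored proteins) run on SDS-PAGE and immunoblotted for SpA, with ClpP as loading control. Three independent experiments.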

The target in a further data set is Procathepsin L (Homo sapiens, UniProt P07711). Nature of the data set: Inhibition of cathepsin L (unknown origin) using Cbz-Phe-Arg-AMC as substrate at 20 uM preincubated for 5 mins followed by substrate addition and measured after 10 mins by fluorometric assay. As to conditions: time 15.0 min. In a few lines: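 Cbz-Phe-Arg-AMC added (40 µM for B, 80 µM for L) and fluorescence read at ex 380/em 460 nm over 10 min. E64 at 6.25 nM as control. Triplicates, two experiments.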
Chain of Procathepsin L (P07711 114-333 limits assumed): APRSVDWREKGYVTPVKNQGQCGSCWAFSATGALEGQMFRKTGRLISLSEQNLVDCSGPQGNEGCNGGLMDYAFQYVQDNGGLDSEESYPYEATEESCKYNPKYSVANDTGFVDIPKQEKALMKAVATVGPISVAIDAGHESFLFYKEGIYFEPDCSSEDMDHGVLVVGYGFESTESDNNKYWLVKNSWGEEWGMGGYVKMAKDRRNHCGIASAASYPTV

The term MIC denotes the lowest concentration that inhibits growth of the organism. The term IC50 denotes the concentration needed to halve the response being measured. As for `COc1ccc(/C=C/C=C2C(=O)NC(=O)NC2=O)cc1`, in the data set on Staphylococcus aureus [1], the MIC is greater than 512 µg/mL. In addition, the IC50 was determined as 1370 nM in [2], 2650 nM on Sortase A and 5880 nM in data set [12]. Besides, the result in the data set on Staphylococcus aureus [3], in the data set with Staphylococcus aureus [8] and with Staphylococcus aureus [13] was Active. Further, the Ratio with Streptococcus pyogenes [4] is 0.064 µM⁻¹ min⁻¹; in data set [9], 0.075 µM⁻¹ min⁻¹. Moreover, in data set [5], the Ki came out at 686 nM. Besides, the Kinact was 0.185 min⁻¹ in data set [6] and 0.044 min⁻¹ in the data set on Streptococcus pyogenes [11]. Besides, the Activity in the data set with Staphylococcus aureus [7] is 46.7%; in data set [10], “Non-Toxic”. For the same compound, the inhibition result at Procathepsin L was “Active”.
